Measurements published in ChEMBL document CHEMBL4346654 (Eur J Med Chem, 2019).
In brackets after ≈: the same amount, converted by molar mass.

Assays:
[1] = test system: Haemophilus influenzae; test: Bactericidal activity against azithromycin-susceptible Haemophilus influenzae ATCC 49247 pretreated followed by subculture in absence of compound measured after 24 hrs; type: functional
How it was run: (§1)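 Isolates were identified by 16S rDNA sequencing. MIC was determined by CLSI-recommended two-fold broth dilution. For MBC, samples from 1–8 fold MIC were transferred to culture medium and subcultured for 24 h without antibiotic.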

[2] = test system: Staphylococcus aureus; test: Antibacterial activity against MLS-resistant Staphylococcus aureus PU 20 expressing constitutive ermC gene assessed as reduction in microbial growth by CLSI based two-fold broth dilution method; type: functional
[3] = test system: Streptococcus pneumoniae; test: Antibacterial activity against erythromycin-susceptible Streptococcus pneumoniae ATCC49619 assessed as reduction in microbial growth by CLSI based two-fold broth dilution method; type: functional
[4] = test system: Staphylococcus aureus; test: Bactericidal activity against MLS-resistant Staphylococcus aureus PU 20 expressing constitutive ermC gene pretreated followed by subculture in absence of compound measured after 24 hrs; type: functional
How it was run: (§2)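 MBC assay. Following MIC determination by CLSI standard two-fold broth dilution, samples at 1–8 fold MIC were transferred to fresh culture medium. They were subcultured for 24 h without antibiotic. Isolates were identified by 16S rDNA sequencing. S. aureus ATCC 29213 was used as a control strain.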

[5] = test system: Haemophilus influenzae; test: Antibacterial activity against azithromycin-susceptible Haemophilus influenzae ATCC 49247 assessed as reduction in microbial growth by CLSI based two-fold broth dilution method; type: functional
[6] = test system: Streptococcus pneumoniae; test: Bactericidal activity against erythromycin-susceptible Streptococcus pneumoniae ATCC49619 pretreated followed by subculture in absence of compound measured after 24 hrs; type: functional; how it was run: as §1
[7] = test system: Staphylococcus aureus; test: Selectivity ratio of MBC to MIC for MLS-resistant Staphylococcus aureus PU 20 expressing constitutive ermC gene; type: functional
How it was run: (§3)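 MBC/MIC ratio. MIC was measured by CLSI standard two-fold broth dilution. MBC was measured by transferring samples at 1–8 fold MIC to culture medium and subculturing for 24 h without antibiotic. Isolates were identified by 16S rDNA sequencing.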

[8] = test system: Streptococcus pneumoniae; test: Antibacterial activity against penicillin-susceptible Streptococcus pneumoniae PU 09 expressing mef gene assessed as reduction in microbial growth by CLSI based two-fold broth dilution method; type: functional
[9] = test system: Staphylococcus aureus; test: Bactericidal activity against MLS/methicillin-resistant Staphylococcus aureus PU 32 expressing inducible ermA gene pretreated followed by subculture in absence of compound measured after 24 hrs; type: functional; how it was run: as §2
[10] = test system: Streptococcus pneumoniae; test: Selectivity ratio of MBC to MIC for Streptococcus pneumoniae 07P390 expressing constitutive ermB gene; type: functional; how it was run: as §1
[11] = test system: Streptococcus pyogenes; test: Bactericidal activity against MLS-resistant Streptococcus pyogenes 01-968 expressing inducible ermB gene pretreated followed by subculture in absence of compound measured after 24 hrs; type: functional; how it was run: as §2
[12] = test system: Streptococcus pyogenes; test: Selectivity ratio of MBC to MIC for MLS-resistant Streptococcus pyogenes 01-968 expressing inducible ermB gene; type: functional; how it was run: as §3
[13] = test system: Streptococcus pneumoniae; test: Bactericidal activity against penicillin-susceptible Streptococcus pneumoniae PU 09 expressing mef gene pretreated followed by subculture in absence of compound measured after 24 hrs; type: functional; how it was run: as §1
[14] = test system: Staphylococcus aureus; test: Antibacterial activity against MLS-resistant Staphylococcus aureus PU 32 expressing inducible ermA gene assessed as reduction in microbial growth by CLSI based two-fold broth dilution method; type: functional
[15] = test system: Staphylococcus aureus; test: Selectivity ratio of MBC to MIC for MLS/methicillin-resistant Staphylococcus aureus PU 32 expressing inducible ermA gene; type: functional; how it was run: as §3
[16] = test system: Streptococcus pyogenes; test: Antibacterial activity against MLS-resistant Streptococcus pyogenes 01-968 expressing inducible ermB gene assessed as reduction in microbial growth by CLSI based two-fold broth dilution method; type: functional
[17] = test system: Streptococcus pneumoniae; test: Selectivity ratio of MBC to MIC for erythromycin-susceptible Streptococcus pneumoniae ATCC49619; type: functional; how it was run: as §1
[18] = test system: Streptococcus pneumoniae; test: Bactericidal activity against Streptococcus pneumoniae 07P390 expressing constitutive ermB gene pretreated followed by subculture in absence of compound measured after 24 hrs; type: functional; how it was run: as §1
[19] = test system: Streptococcus pneumoniae; test: Selectivity ratio of MBC to MIC for penicillin-susceptible Streptococcus pneumoniae PU 09 expressing mef gene; type: functional; how it was run: as §1
[20] = test system: Haemophilus influenzae; test: Selectivity ratio of MBC to MIC for azithromycin-susceptible Haemophilus influenzae ATCC 49247; type: functional; how it was run: as §1
[21] = test system: Streptococcus pneumoniae; test: Antibacterial activity against Streptococcus pneumoniae 07P390 expressing constitutive ermB gene assessed as reduction in microbial growth by CLSI based two-fold broth dilution method; type: functional
[22] = test system: Moraxella catarrhalis; test: Bactericidal activity against erythromycin-susceptible Moraxella catarrhalis 13L332 pretreated followed by subculture in absence of compound measured after 24 hrs; type: functional; how it was run: as §1
[23] = Systemic plasma clearance in Sprague-Dawley rat at 20 mg/kg, po after 0.25 to 24 hrs by LC-MS/MS analysis; type: ADME, organism-based
How it was run: (§4)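 Male SD rats were given a single 20 mg/Kg oral dose. Blood was sampled at 0.25, 0.5, 1, 2, 4, 6, 8 and 24 h and centrifuged at 2500 g for 5 min at 4 °C. Drug levels were quantified by LC-MS/MS. t1/2, Cmax, Tmax, CL, MRT and AUC were calculated from the concentration–time data.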

[24] = AUCinfinity in Sprague-Dawley rat at 20 mg/kg, po after 0.25 to 24 hrs by LC-MS/MS analysis; type: ADME, organism-based; parameters: dose 20 mg/kg, time infinity, route oral; details: Sprague-Dawley, in vivo; how it was run: as §4
[25] = test system: Streptococcus pyogenes; test: Antibacterial activity against Streptococcus pyogenes 12-207 expressing mef gene assessed as reduction in microbial growth by CLSI based two-fold broth dilution method; type: functional
[26] = test system: Streptococcus pyogenes; test: Bactericidal activity against Streptococcus pyogenes 12-207 expressing mef gene pretreated followed by subculture in absence of compound measured after 24 hrs; type: functional; how it was run: as §1
[27] = biological target: Cytochrome P450 3A4 (Homo sapiens, UniProt P08684); test: Inhibition of CYP3A4 in human liver microsomes assessed as reduction in metabolite formation using midazolam as substrate incubated for 10 mins in presence of NADPH by HPLC based mass spectrometric method; type: ADME
How it was run: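 Human liver microsome CYP3A4 with midazolam substrate in 0.1 M potassium phosphate buffer was prewarmed at 37 °C for 5 min. Compound and 25 mM NADPH solution (stock) were added, then incubated at 37 °C for 10 min. Ketoconazole served as the positive inhibitor. Metabolite was measured by UPLC–triple quadrupole MS as the metabolite/internal standard peak area ratio, and IC50 was derived by curve fitting.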

[28] = test system: Moraxella catarrhalis; test: Antibacterial activity against erythromycin-susceptible Moraxella catarrhalis 13L332 assessed as reduction in microbial growth by CLSI based two-fold broth dilution method; type: functional
[29] = test system: Streptococcus pyogenes; test: Selectivity ratio of MBC to MIC for Streptococcus pyogenes 12-207 expressing mef gene; type: functional; how it was run: as §1
[30] = AUC (0 to t) in Sprague-Dawley rat at 20 mg/kg, po after 0.25 to 24 hrs by LC-MS/MS analysis; type: ADME, organism-based; parameters: time upper 24 hr, dose 20 mg/kg, time lower 0.25 hr, route oral; details: in vivo; how it was run: as §4
[31] = Half life in Sprague-Dawley rat at 20 mg/kg, po after 0.25 to 24 hrs by LC-MS/MS analysis; type: ADME, organism-based; details: in vivo; how it was run: as §4
[32] = MRT in Sprague-Dawley rat at 20 mg/kg, po after 0.25 to 24 hrs by LC-MS/MS analysis; type: ADME, organism-based; details: in vivo; how it was run: as §4
[33] = Cmax in Sprague-Dawley rat at 20 mg/kg, po after 0.25 to 24 hrs by LC-MS/MS analysis; type: ADME, organism-based; parameters: dose 20 mg/kg, route oral; details: in vivo; how it was run: as §4
[34] = test system: Streptococcus pyogenes; test: Antibacterial activity against MLS-resistant Streptococcus pyogenes 12-206 expressing constitutive ermA gene assessed as reduction in microbial growth by CLSI based two-fold broth dilution method; type: functional
[35] = test system: Streptococcus pyogenes; test: Bactericidal activity against MLS-resistant Streptococcus pyogenes 12-206 expressing constitutive ermA gene pretreated followed by subculture in absence of compound measured after 24 hrs; type: functional; how it was run: as §2
[36] = Tmax in Sprague-Dawley rat at 20 mg/kg, po after 0.25 to 24 hrs by LC-MS/MS analysis; type: ADME, organism-based; details: in vivo; how it was run: as §4
[37] = test system: Moraxella catarrhalis; test: Selectivity ratio of MBC to MIC for erythromycin-susceptible Moraxella catarrhalis 13L332; type: functional; how it was run: as §1
[38] = test system: Streptococcus pyogenes; test: Selectivity ratio of MBC to MIC for MLS-resistant Streptococcus pyogenes 12-206 expressing constitutive ermA gene; type: functional; how it was run: as §3

Chain of Cytochrome P450 3A4 (P08684 whole entry): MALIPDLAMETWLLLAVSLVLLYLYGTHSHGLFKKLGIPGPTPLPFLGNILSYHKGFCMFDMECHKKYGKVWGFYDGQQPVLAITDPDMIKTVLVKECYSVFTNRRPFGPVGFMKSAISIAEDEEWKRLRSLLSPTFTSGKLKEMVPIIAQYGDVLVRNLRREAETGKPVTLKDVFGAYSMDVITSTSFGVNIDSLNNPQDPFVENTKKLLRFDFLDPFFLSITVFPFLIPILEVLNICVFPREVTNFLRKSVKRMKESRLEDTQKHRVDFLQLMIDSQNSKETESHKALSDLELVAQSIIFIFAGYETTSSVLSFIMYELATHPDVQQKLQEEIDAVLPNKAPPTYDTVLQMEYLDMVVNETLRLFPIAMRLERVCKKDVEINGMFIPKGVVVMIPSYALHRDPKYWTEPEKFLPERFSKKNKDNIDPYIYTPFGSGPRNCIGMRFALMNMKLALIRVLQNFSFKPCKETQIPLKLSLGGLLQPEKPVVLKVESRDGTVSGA

SMILES | MBC [1] [µg/mL] | MIC [2] [µg/mL] | MIC [3] [µg/mL] | MBC [4] [µg/mL] | MIC [5] [µg/mL] | MBC [6] [µg/mL] | Selectivity ratio [7] | MIC [8] [µg/mL] | MBC [9] [µg/mL] | Selectivity ratio [10] | MBC [11] [µg/mL] | Selectivity ratio [12] | MBC [13] [µg/mL] | MIC [14] [µg/mL] | Selectivity ratio [15] | Selectivity ratio [17] | MBC [18] [µg/mL] | Selectivity ratio [19] | Selectivity ratio [20] | MIC [21] [µg/mL] | further results
CC[C@H]1OC(=O)[C@@](C)(F)C(=O)[C@H](C)[C@@H](O[C@@H]2O[C@H](C)C[C@H](N(C)C)[C@H]2O)[C@](C)(OC/C=C/c2ccc3c(c2)c(=O)c(C(=O)O)cn3C2CC2)C[C@@H](C)/C(=N\OC)[C@H](C)[C@H]2OC(=O)O[C@@]21C | 4 (≈ 4.38 µM) | 64 | 0.125 | 128 (≈ 140 µM) | 2 | 0.25 (≈ 0.274 µM) | 2 | 2 | 2 (≈ 2.19 µM) | 8 | 0.25 (≈ 0.274 µM) | 8 | 2 (≈ 2.19 µM) | 0.25 | 8 | 2 | 8 (≈ 8.75 µM) | 1 | 2 | 1 | MIC [16]: 0.031 µg/mL
CC[C@H]1OC(=O)[C@@](C)(F)C(=O)[C@H](C)[C@@H](O[C@@H]2O[C@H](C)C[C@H](N(C)C)[C@H]2O)[C@](C)(OC)C[C@@H](C)/C(=N\OC/C=C/c2cnc3ccccc3c2N)[C@H](C)[C@H]2OC(=O)O[C@@]21C | 32 (≈ 38.6 µM) | 64 | 0.125 | 128 (≈ 154 µM) | 16 | 0.25 (≈ 0.302 µM) | 2 | 2 | 8 (≈ 9.65 µM) | 1 | > 0.125 | >8 | 2 (≈ 2.41 µM) | 1 | 8 | 2 | 32 (≈ 38.6 µM) | 1 | 2 | 32 | MIC [16]: 0.016 µg/mL
CC[C@H]1OC(=O)[C@H](C)C(=O)[C@H](C)[C@@H](O[C@@H]2O[C@H](C)C[C@H](N(C)C)[C@H]2O)[C@](C)(OC)C[C@@H](C)C(=O)[C@H](C)[C@H]2N(CCCCn3cnc(-c4cccnc4)c3)C(=O)O[C@]12C [TELITHROMYCIN] | 16 (≈ 19.7 µM) | > 256 | – | – | 4 | – | – | 0.25 to 0.5 | ≥ 1 | >=8 | 0.016 to 0.125 (≈ 0.0197 to 0.154 µM) | >=4 - 8 | 0.5 to 4 (≈ 0.616 to 4.93 µM) | 0.125 to 0.25 | >=4 - 8 | 1 - 4 | 0.125 to 1 (≈ 0.154 to 1.23 µM) | 2 - 8 | 4 | 0.016 to 0.125 | MBC [22]: > 2 µg/mL; CL/F [23]: 363 mL/min/kg; AUC(0-inf) [24]: 927 ng·h/mL; MIC [25]: 0.25 µg/mL; MBC [26]: 1 µg/mL (≈ 1.23 µM); IC50 [27]: 11.8 µM; MIC [28]: 0.25 µg/mL; Selectivity ratio [29]: 4; AUC(0-t) [30]: 897 ng·h/mL; half-life [31]: 1.22 h; MRT [32]: 3.27 h; Cmax [33]: 204 ng/mL; MIC [34]: 0.031 µg/mL; MBC [35]: > 0.25 µg/mL; Tmax [36]: 2 h; Selectivity ratio [37]: >8; Selectivity ratio [38]: >8
